According to ChEMBL document CHEMBL4837209, “Synthesis and BK channel-opening activity of 2-amino-1,3-thiazole derivatives” (Bioorg Med Chem Lett, 2021):
Active and inactive are the calls of the source. The rule behind the calls is not given here.

Tests used:
[1] = molecular target: Calcium-activated potassium channel subunit alpha-1 (Homo sapiens) (UniProt Q12791); assay: Opening of BK channel in human AD293 cells assessed as relative fluorescence unit at 5 uM by cell-based fluorescence assay relative to control
Calcium-activated potassium channel subunit alpha-1 (Homo sapiens), sequence (Q12791 whole entry): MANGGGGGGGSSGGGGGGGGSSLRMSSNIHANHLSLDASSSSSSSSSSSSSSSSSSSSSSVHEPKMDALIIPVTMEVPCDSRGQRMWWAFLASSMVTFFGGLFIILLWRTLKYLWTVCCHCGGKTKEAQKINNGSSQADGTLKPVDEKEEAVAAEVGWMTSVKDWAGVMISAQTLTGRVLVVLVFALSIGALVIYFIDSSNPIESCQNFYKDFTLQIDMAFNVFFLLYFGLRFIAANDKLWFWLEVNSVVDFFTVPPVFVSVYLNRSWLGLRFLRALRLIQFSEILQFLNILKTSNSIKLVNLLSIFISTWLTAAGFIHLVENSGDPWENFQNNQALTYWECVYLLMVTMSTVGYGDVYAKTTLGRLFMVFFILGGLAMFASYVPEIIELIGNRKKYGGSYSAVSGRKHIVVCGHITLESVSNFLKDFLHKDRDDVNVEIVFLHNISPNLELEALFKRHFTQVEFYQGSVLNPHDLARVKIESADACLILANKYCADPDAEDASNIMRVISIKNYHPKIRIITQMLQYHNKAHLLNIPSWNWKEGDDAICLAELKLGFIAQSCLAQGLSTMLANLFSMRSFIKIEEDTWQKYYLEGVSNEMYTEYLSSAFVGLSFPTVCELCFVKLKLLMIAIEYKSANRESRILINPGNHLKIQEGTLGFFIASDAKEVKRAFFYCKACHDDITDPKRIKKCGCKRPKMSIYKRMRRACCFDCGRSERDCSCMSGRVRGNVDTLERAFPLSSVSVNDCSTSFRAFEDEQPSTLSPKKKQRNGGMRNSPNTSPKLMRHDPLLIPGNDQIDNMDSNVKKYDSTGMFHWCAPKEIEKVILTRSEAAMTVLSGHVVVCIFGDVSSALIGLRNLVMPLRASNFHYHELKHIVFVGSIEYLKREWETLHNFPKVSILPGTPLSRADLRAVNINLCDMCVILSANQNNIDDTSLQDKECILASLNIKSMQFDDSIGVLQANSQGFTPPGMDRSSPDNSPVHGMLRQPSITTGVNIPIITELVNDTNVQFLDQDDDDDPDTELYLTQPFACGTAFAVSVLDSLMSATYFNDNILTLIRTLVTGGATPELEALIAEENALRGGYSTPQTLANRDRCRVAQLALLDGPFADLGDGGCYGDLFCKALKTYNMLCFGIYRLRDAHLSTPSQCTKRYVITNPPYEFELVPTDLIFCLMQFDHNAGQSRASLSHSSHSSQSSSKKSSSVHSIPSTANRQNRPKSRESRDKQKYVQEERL
Procedure, shortened: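 FluxOR Tl⁺-flux assay in AD-293 cells expressing hyperactive mutant BK channels (G803D/N806K). Each fluorescence trace was normalized to its own basal level to give RFU. ΔRFU with compound at 5 μM was expressed versus the drug-free control. DMSO served as negative control and CTBIC at a fixed concentration as positive control. Values are means of at least three separate measurements.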

[2] = molecular target: Calcium-activated potassium channel subunit alpha-1 (Rattus norvegicus) (UniProt Q62976); assay: […] of rat BK calcium channel expressed in Xenopus laevis oocytes assessed as increase in inward current tail at 10 uM at -80 to 200 mV by patch clamp assay; format: cell-based; conditions: Oocyte
Calcium-activated potassium channel subunit alpha-1 (Rattus norvegicus), sequence (Q62976 whole entry): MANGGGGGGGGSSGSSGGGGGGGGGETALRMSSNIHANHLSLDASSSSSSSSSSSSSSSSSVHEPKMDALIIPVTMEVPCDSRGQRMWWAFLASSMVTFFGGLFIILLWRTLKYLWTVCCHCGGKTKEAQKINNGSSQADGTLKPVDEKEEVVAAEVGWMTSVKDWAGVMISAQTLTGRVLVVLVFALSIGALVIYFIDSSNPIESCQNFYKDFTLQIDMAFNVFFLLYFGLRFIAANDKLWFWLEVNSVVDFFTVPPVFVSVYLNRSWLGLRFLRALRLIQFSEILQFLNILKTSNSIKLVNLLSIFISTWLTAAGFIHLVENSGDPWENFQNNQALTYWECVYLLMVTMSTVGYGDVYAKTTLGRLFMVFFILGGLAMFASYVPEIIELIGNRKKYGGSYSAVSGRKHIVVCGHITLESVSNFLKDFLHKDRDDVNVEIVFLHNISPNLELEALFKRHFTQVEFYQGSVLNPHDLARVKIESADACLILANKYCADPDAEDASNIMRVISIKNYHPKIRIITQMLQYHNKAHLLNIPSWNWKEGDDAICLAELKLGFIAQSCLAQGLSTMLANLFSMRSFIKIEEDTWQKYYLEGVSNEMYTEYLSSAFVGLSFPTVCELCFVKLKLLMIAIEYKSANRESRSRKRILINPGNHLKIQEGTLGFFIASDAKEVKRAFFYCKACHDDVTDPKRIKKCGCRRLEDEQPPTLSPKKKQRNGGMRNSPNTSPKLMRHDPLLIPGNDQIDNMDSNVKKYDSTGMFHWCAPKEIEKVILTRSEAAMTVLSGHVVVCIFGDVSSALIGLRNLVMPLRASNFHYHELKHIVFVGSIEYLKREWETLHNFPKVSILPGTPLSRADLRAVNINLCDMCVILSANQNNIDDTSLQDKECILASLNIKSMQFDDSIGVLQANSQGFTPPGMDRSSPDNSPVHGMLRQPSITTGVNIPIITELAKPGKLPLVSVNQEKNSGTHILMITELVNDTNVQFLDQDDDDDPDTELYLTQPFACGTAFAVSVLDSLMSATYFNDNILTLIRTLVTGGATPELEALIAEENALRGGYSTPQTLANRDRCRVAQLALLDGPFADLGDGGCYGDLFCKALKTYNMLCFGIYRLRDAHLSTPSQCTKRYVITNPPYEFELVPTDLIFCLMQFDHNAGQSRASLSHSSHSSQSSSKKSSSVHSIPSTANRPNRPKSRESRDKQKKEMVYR
Procedure, shortened: (§1)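 Rat BK α-subunit (Slo1) expressed in Xenopus laevis oocytes. Currents were recorded by gigaohm-seal patch clamp in the outside-out configuration. Macroscopic currents were evoked by voltage pulses from -80 to 200 mV, with and without compound. Student t-test was used.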

[3] = molecular target: Calcium-activated potassium channel subunit alpha-1 (Rattus norvegicus) (UniProt Q62976); assay: […] of rat BK calcium channel expressed in Xenopus laevis oocytes assessed as maximum conductance at 10 uM at -80 to 200 mV by patch clamp assay relative to control; format: cell-based; conditions: Oocyte; procedure, shortened: as §1
[4] = molecular target: Calcium-activated potassium channel subunit alpha-1 (Homo sapiens) (UniProt Q12791); assay: […] of BK calcium channel in human AD293 cells assessed as relative fluorescence unit at 1 to 30 uM in presence of 1 uM paxilline by cell-based fluorescence assay; conditions: dose 1-30 µM
Procedure, shortened: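 FluxOR Tl⁺-flux fluorescence in AD-293 cells expressing G803D/N806K mutant BK channels. Compounds were tested at 1–30 μM, alone and co-applied with 1 μM paxilline to confirm the BK dependence of the signal. Signals were normalized to the basal level of each trace. Student t-test was used.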

[5] = molecular target: Calcium-activated potassium channel subunit alpha-1 (Rattus norvegicus) (UniProt Q62976); assay: […] of rat BK calcium channel expressed in Xenopus laevis oocytes assessed as G-V shift toward more negative voltage at 10 uM at -80 to 200 mV by patch clamp assay; format: cell-based; conditions: Oocyte; procedure, shortened: as §1
[6] = molecular target: Calcium-activated potassium channel subunit alpha-1 (Rattus norvegicus) (UniProt Q62976); assay: […] of rat BK calcium channel expressed in Xenopus laevis oocytes assessed as V1/2 at 10 uM at -80 to 200 mV by patch clamp assay; format: cell-based; conditions: Oocyte; procedure, shortened: as §1
[7] = molecular target: Calcium-activated potassium channel subunit alpha-1 (Rattus norvegicus) (UniProt Q62976); assay: […] of rat BK calcium channel expressed in Xenopus laevis oocytes assessed as increase in outward current tail at 10 uM at -80 to 200 mV by patch clamp assay; format: cell-based; conditions: Oocyte; procedure, shortened: as §1
[8] = molecular target: Calcium-activated potassium channel subunit alpha-1 (Homo sapiens) (UniProt Q12791); assay: Opening of BK channel in human AD293 cells assessed as relative fluorescence unit by cell-based fluorescence assay; conditions: dose 1-30 µM

Structure (SMILES) | RFU [1] | other results
N#Cc1ccccc1Cc1cnc(N)s1 | 1.06 | –
Nc1ncc(Cc2cccc(Cl)c2)s1 | 1.51 | –
Nc1ncc(Cc2ccccc2C(F)(F)F)s1 | 1.07 | –
COc1ccccc1Cc1cnc(N)s1 | 0.94 | –
Nc1ncc(Cc2ccncc2)s1 | 1.11 | –
O=C(O)c1ccc(Cl)c2c1[nH]c1c3ccc(C(F)(F)F)cc3oc12 | 3.3 | –
Nc1ncc(Cc2ccc(Cl)cc2)s1 | 1.59 | –
Nc1ncc(Cc2cccc(C(F)(F)F)c2)s1 | 1.22 | –
COc1ccc(Cc2cnc(N)s2)cc1 | 1.02 | –
Nc1ncc(Cc2ccc([N+](=O)[O-])cc2)s1 | 0.94 | –
Nc1ncc(Cc2ccccc2Br)s1 | 2.67 | Activity [2]: Active; fold change (FC) [3]: 1.4; inhibition [4]: Active; Activity [5]: Active; V1/2 [6]: 23.4 mV; Activity [7]: Active; inhibition [8]: Dose-Dependent Effect
Nc1ncc(Cc2cccc(Br)c2)s1 | 1.37 | –
Nc1ncc(Cc2ccc(C(F)(F)F)cc2)s1 | 2.1 | Activity [2]: Active; fold change (FC) [3]: 1.3; inhibition [4]: Active; Activity [5]: Active; V1/2 [6]: 24.5 mV; Activity [7]: Active; inhibition [8]: Dose-Dependent Effect
Cc1cccc(Cc2cnc(N)s2)c1 | 1.27 | –
N#Cc1cccc(Cc2cnc(N)s2)c1 | 1 | –
Cc1ccc(Cc2cnc(N)s2)cc1 | 1.11 | –
COc1cc(Cc2cnc(N)s2)cc(C(F)(F)F)c1 | 0.97 | –
Nc1ncc(C(=O)c2ccc(C(F)(F)F)cc2)s1 | 1.08 | –
Nc1ncc(Cc2ccccc2Cl)s1 | 1.13 | –

The next lines start with results.

RFU [1] | Structure (SMILES) | other results
1.08 | Nc1ncc(Cc2cccnc2)s1 | –
1.37 | Cc1ccccc1Cc1cnc(N)s1 | –
1.14 | CC(=O)Nc1ncc(Cc2ccc(Br)cc2)s1 | –
0.94 | O=C(CCl)Nc1ncc(Cc2ccc(Br)cc2)s1 | –
0.94 | Nc1ncc(C(=O)c2ccc(Br)cc2)s1 | –
1.85 | Nc1ncc(Cc2ccc(Br)cc2)s1 | –
1.21 | N#Cc1ccc(Cc2cnc(N)s2)cc1 | –
1.02 | COc1cccc(Cc2cnc(N)s2)c1 | –
